In brackets after ≈: the same amount, converted by molar mass.
Assays:
Type in all cases: functional
[1] = system: Escherichia coli; test: MIC against aerobic organism Escherichia coli strain 2891; conditions: Escherichia coli; read-out: MIC
Procedure, shortened: (§1)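 Agar-dilution MIC in µg/mL against aerobic bacterial strains on tryptocase soy agar, with inoculum applied as spots. Most series used 10^5 cfu per spot, and a later series used 10^4 cfu per spot. In some tables, footnoted strains were instead tested on Mueller-Hinton or nutrient agar. β-Lactamase-producing strains are flagged.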

[2] = system: Salmonella; test: Minimum inhibitory concentration against aerobic organism Salmonella strain 3860; procedure, shortened: as §1
[3] = system: Klebsiella aerogenes; test: Minimum inhibitory concentration against aerobic organism Enterobacter aerogenes strain 2828; procedure, shortened: as §1
[4] = system: Enterococcus faecalis; test: Minimum inhibitory concentration against aerobic organism Streptococcus faecalis strain 2864; procedure, shortened: as §1
[5] = system: Enterobacter cloacae; test: Minimum inhibitory concentration against aerobic organism Enterobacter cloacae strain 2646; conditions: Enterobacter cloacae; read-out: MIC; procedure, shortened: as §1
[6] = system: Pseudomonas aeruginosa; test: Minimum inhibitory concentration against aerobic organism Pseudomonas aeruginosa strain 2835; procedure, shortened: as §1
[7] = system: Staphylococcus aureus; test: Minimum inhibitory concentration against aerobic organism Staphylococcus aureus strain 2865; procedure, shortened: as §1
[8] = system: Morganella morganii; test: Minimum inhibitory concentration against aerobic organism Morganella morganii strain 2833; conditions: Morganella morganii; read-out: MIC; procedure, shortened: as §1
[9] = system: Proteus mirabilis; test: Minimum inhibitory concentration against aerobic organism Proteus mirabilis strain 2830; conditions: Proteus mirabilis; read-out: MIC; procedure, shortened: as §1
[10] = system: Klebsiella pneumoniae; test: Minimum inhibitory concentration against aerobic organism Klebsiella pneumoniae strain 4005; procedure, shortened: as §1
[11] = system: Staphylococcus aureus; test: Minimum inhibitory concentration against aerobic organism Staphylococcus aureus strain 2868; conditions: Staphylococcus aureus; read-out: MIC; procedure, shortened: as §1
[12] = system: Proteus vulgaris; test: Minimum inhibitory concentration against aerobic organism Proteus vulgaris strain 2829; conditions: Proteus vulgaris; read-out: MIC; procedure, shortened: as §1
[13] = system: Klebsiella pneumoniae; test: Minimum inhibitory concentration against aerobic organism Klebsiella pneumoniae strain 2882; conditions: Klebsiella pneumoniae; read-out: MIC; procedure, shortened: as §1
[14] = system: Streptococcus pyogenes; test: Minimum inhibitory concentration against aerobic organism Streptococcus pyogenes strain 3124; conditions: Streptococcus pyogenes; read-out: MIC; procedure, shortened: as §1
[15] = system: Shigella; test: Minimum inhibitory concentration against aerobic organism Shigella species strain 2880; conditions: Shigella; read-out: MIC; procedure, shortened: as §1
[16] = system: Serratia marcescens; test: Minimum inhibitory concentration against aerobic organism Serratia marcescens strain 2852; conditions: Serratia marcescens; read-out: MIC; procedure, shortened: as §1
[17] = system: Klebsiella aerogenes; test: Minimum inhibitory concentration against aerobic organism Enterobacter aerogenes strain 2906; conditions: Klebsiella aerogenes; read-out: MIC; procedure, shortened: as §1
[18] = Minimum inhibitory concentration against aerobic organism Salmonella schottmuelleri strain 2837; conditions: Salmonella; read-out: MIC; procedure, shortened: as §1

CC(=O)OCC1=C(C(=O)[O-])N2C(=O)[C@@H](Nc3cc[n+](COCc4ccc([N+](=O)[O-])cc4)cc3)[C@H]2SC1
MIC [1]: 1 µg/mL (≈ 1.94 µM) | MIC [2]: 128 µg/mL (≈ 249 µM) | MIC [3]: > 128 µg/mL | MIC [4]: > 128 µg/mL | MIC [5]: 64 µg/mL (≈ 124 µM) | MIC [6]: > 128 µg/mL | MIC [7]: 2 µg/mL (≈ 3.89 µM) | MIC [8]: > 128 µg/mL | MIC [9]: > 128 µg/mL | MIC [10]: 128 µg/mL (≈ 249 µM) | MIC [11]: 8 µg/mL (≈ 15.5 µM) | MIC [12]: 1 µg/mL (≈ 1.94 µM)

Cc1nnc(SCC2=C(C(=O)[O-])N3C(=O)[C@@H](Nc4cc[n+](COCC(Cl)(Cl)Cl)cc4C(=O)[O-])[C@H]3SC2)s1.[Na+]
MIC [1]: 128 µg/mL | MIC [2]: > 128 µg/mL | MIC [3]: > 128 µg/mL | MIC [4]: > 128 µg/mL | MIC [5]: > 128 µg/mL | MIC [6]: > 128 µg/mL | MIC [7]: 64 µg/mL | MIC [8]: > 128 µg/mL | MIC [9]: > 128 µg/mL | MIC [10]: > 128 µg/mL | MIC [11]: > 128 µg/mL | MIC [12]: 16 µg/mL

O=C([O-])C1=C(C[n+]2ccccc2)CS[C@@H]2[C@H]([N-]c3cc[n+](Cc4ccccc4)cc3)C(=O)N12
MIC [1]: < 0.06 µg/mL | MIC [2]: 2 µg/mL (≈ 4.36 µM) | MIC [3]: 2 µg/mL (≈ 4.36 µM) | MIC [4]: 128 µg/mL (≈ 279 µM) | MIC [5]: 0.125 µg/mL (≈ 0.273 µM) | MIC [6]: 64 µg/mL (≈ 140 µM) | MIC [7]: 0.125 µg/mL (≈ 0.273 µM) | MIC [8]: > 128 µg/mL | MIC [9]: > 128 µg/mL | MIC [10]: 32 µg/mL (≈ 69.8 µM) | MIC [11]: 0.5 µg/mL (≈ 1.09 µM) | MIC [12]: 0.25 µg/mL (≈ 0.545 µM)

CCOC(=S)SCC1=C(C(=O)[O-])N2C(=O)[C@@H](Nc3cc[n+](Cc4ccccc4)cc3)[C@H]2SC1
MIC [1]: 1 µg/mL (≈ 1.99 µM) | MIC [2]: 4 µg/mL (≈ 7.97 µM) | MIC [3]: > 128 µg/mL | MIC [4]: > 128 µg/mL | MIC [5]: 4 µg/mL (≈ 7.97 µM) | MIC [6]: > 128 µg/mL | MIC [7]: 1 µg/mL (≈ 1.99 µM) | MIC [8]: > 128 µg/mL | MIC [9]: > 128 µg/mL | MIC [10]: > 128 µg/mL | MIC [11]: 4 µg/mL (≈ 7.97 µM) | MIC [12]: 8 µg/mL (≈ 15.9 µM)

[N-]=[N+]=NCC1=C(C(=O)[O-])N2C(=O)[C@@H](Nc3cc[n+](Cc4ccccc4)cc3)[C@H]2SC1
MIC [1]: 0.25 µg/mL (≈ 0.592 µM) | MIC [2]: 1 µg/mL (≈ 2.37 µM) | MIC [3]: 8 µg/mL (≈ 18.9 µM) | MIC [4]: > 128 µg/mL | MIC [5]: 1 µg/mL (≈ 2.37 µM) | MIC [6]: > 128 µg/mL | MIC [7]: 0.5 µg/mL (≈ 1.18 µM) | MIC [8]: > 128 µg/mL | MIC [9]: > 128 µg/mL | MIC [10]: 64 µg/mL (≈ 151 µM) | MIC [11]: 2 µg/mL (≈ 4.73 µM) | MIC [12]: < 0.06 µg/mL

O=C([O-])C1=C(CSc2cc[n+](Cc3ccccc3)cc2)CS[C@@H]2[C@H]([N-]c3cc[n+](Cc4ccccc4)cc3)C(=O)N12
MIC [1]: < 0.06 µg/mL | MIC [2]: 4 µg/mL (≈ 6.89 µM) | MIC [3]: 1 µg/mL (≈ 1.72 µM) | MIC [4]: 64 µg/mL (≈ 110 µM) | MIC [5]: < 0.06 µg/mL | MIC [6]: > 128 µg/mL | MIC [7]: < 0.06 µg/mL | MIC [8]: > 128 µg/mL | MIC [9]: 128 µg/mL (≈ 220 µM) | MIC [10]: 32 µg/mL (≈ 55.1 µM) | MIC [11]: 0.25 µg/mL (≈ 0.43 µM) | MIC [12]: < 0.06 µg/mL

Cn1nnnc1SCC1=C(C(=O)[O-])N2C(=O)[C@@H](Nc3cc[n+](Cc4ccccc4)cc3)[C@H]2SC1
MIC [13]: 0.25 µg/mL (≈ 0.504 µM) | MIC [1]: 0.06 µg/mL (≈ 0.121 µM) | MIC [2]: 1 µg/mL (≈ 2.02 µM) | MIC [14]: 0.015 µg/mL (≈ 0.0303 µM) | MIC [3]: 2 µg/mL (≈ 4.04 µM) | MIC [4]: 128 µg/mL (≈ 258 µM) | MIC [5]: 1 µg/mL (≈ 2.02 µM) | MIC [6]: > 128 µg/mL | MIC [15]: < 0.004 µg/mL | MIC [7]: 0.25 µg/mL (≈ 0.504 µM) | MIC [8]: 16 µg/mL (≈ 32.3 µM) | MIC [9]: 32 µg/mL (≈ 64.6 µM) | MIC [10]: 8 µg/mL (≈ 16.1 µM) | MIC [16]: 64 µg/mL (≈ 129 µM) | MIC [17]: 8 µg/mL (≈ 16.1 µM) | MIC [11]: 4 µg/mL (≈ 8.07 µM) | MIC [18]: < 0.004 µg/mL | MIC [12]: 1 µg/mL (≈ 2.02 µM)

O=C([O-])C1=C(Cl)CS[C@@H]2[C@H](Nc3cc[n+](Cc4ccccc4)cc3)C(=O)N12
MIC [1]: 0.25 µg/mL (≈ 0.622 µM) | MIC [2]: 128 µg/mL (≈ 319 µM) | MIC [3]: 8 µg/mL (≈ 19.9 µM) | MIC [4]: > 128 µg/mL | MIC [5]: 4 µg/mL (≈ 9.95 µM) | MIC [6]: > 128 µg/mL | MIC [7]: 2 µg/mL (≈ 4.98 µM) | MIC [8]: > 128 µg/mL | MIC [9]: > 128 µg/mL | MIC [10]: 64 µg/mL (≈ 159 µM) | MIC [11]: 128 µg/mL (≈ 319 µM) | MIC [12]: < 0.125 µg/mL

O=C(Cc1cccs1)N[C@@H]1C(=O)N2C(C(=O)[O-])=C(C[n+]3ccccc3)CS[C@H]12 [CEPHALORIDINE]
MIC [1]: > 128 µg/mL | MIC [2]: 0.5 µg/mL (≈ 1.2 µM) | MIC [3]: 8 µg/mL (≈ 19.3 µM) | MIC [4]: 64 µg/mL (≈ 154 µM) | MIC [5]: > 128 µg/mL | MIC [6]: > 128 µg/mL | MIC [7]: 0.25 µg/mL (≈ 0.602 µM) | MIC [8]: > 128 µg/mL | MIC [9]: 16 µg/mL (≈ 38.5 µM) | MIC [10]: 0.25 µg/mL (≈ 0.602 µM) | MIC [11]: 4 µg/mL (≈ 9.63 µM) | MIC [12]: > 128 µg/mL

CN(C)CCn1nnnc1SCC1=C(C(=O)[O-])N2C(=O)[C@@H](Nc3cc[n+](Cc4ccccc4)cc3)[C@H]2SC1
MIC [1]: < 0.06 µg/mL | MIC [2]: 2 µg/mL (≈ 3.62 µM) | MIC [3]: 0.5 µg/mL (≈ 0.905 µM) | MIC [4]: 128 µg/mL (≈ 232 µM) | MIC [5]: 0.25 µg/mL (≈ 0.452 µM) | MIC [6]: > 128 µg/mL | MIC [7]: 0.5 µg/mL (≈ 0.905 µM) | MIC [8]: 64 µg/mL (≈ 116 µM) | MIC [9]: 128 µg/mL (≈ 232 µM) | MIC [10]: 4 µg/mL (≈ 7.24 µM) | MIC [11]: 4 µg/mL (≈ 7.24 µM) | MIC [12]: 0.125 µg/mL (≈ 0.226 µM)

— ChEMBL document CHEMBL1122046, “Quaternary heterocyclylamino beta-lactams: a generic alternative to the classical acylamino side chain” (1982)
